As usually defined, the EC50 is the concentration at which the effect is half-maximal. A word on the CC50: it is the concentration at which the toxic effect on the cells reaches its halfway point.

This test concerns Igrove/Jurkat-DNR chemoreversal, trypan blue viability, 7 d. The experiment in a line: chemoreversal in ABCG2 cells, dose response, ABC transporter inhibitor project, paired ABCB1 counter-screen, SAR hit validation (AID 488974). The settings on record: for CC50: measured here: toxicity in resistant cells alone. In short, it runs like this:
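System: drug-resistant human Igrove (ABCG2 arm) and Jurkat/DNR (ABCB1 counterscreen) cells / Quantity: 100,000 cells/mL / Also added: fixed selective agents mitoxantrone (Igrove) and daunorubicin (Jurkat/DNR) / Doses: test compound dose series spanning 0.1–100 µM / Incubation: compound exposure over 7 days / Signal: trypan blue exclusion with cell counting by light microscopy / Measure: chemo-reversal 50% viability concentration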
A general note: Counterscreens check selectivity or assay interference.

Active and inactive are the calls of the source.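 How the source made its calls: active means ratio of toxic midpoint dose to chemo-reversal midpoint dose above 10, among compounds with toxic midpoint under 15 µM; inactive means the rest.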

For the compound `O=C(c1ccoc1)N1CCN(c2cc(-c3ccco3)nc3cc(-c4ccccc4)nn23)CC1`, the EC50 is 0.31 µM and the CC50 stood at 18.3 µM.

For the compound `COc1ccc(-c2cc3nc(C)c(C)c(N4CCN(C(=O)c5ccco5)CC4)n3n2)cc1`, the EC50 was 1.44 µM (inactive) and the CC50 was 10.5 µM.

`O=C(c1ccco1)N1CCN(c2cc(-c3ccccc3)nc3cc(-c4cccc(F)c4)nn23)CC1`: the EC50 was 0.76 µM (inactive) and the CC50 was found to be 8.25 µM.

In the case of `Cc1cc(N2CCN(C(=O)c3ccco3)CC2)n2nc(-c3ccc(F)cc3)cc2n1`, the EC50 is 0.14 µM and the CC50 amounted to 40.4 µM.

`COc1ccc(-c2cc3nc(C)c(C)c(N4CCN(C(C)=O)CC4)n3n2)cc1`: the EC50 is 3.28 µM and the CC50 is 81.7 µM.

For the compound `COc1cccc(C(=O)N2CCN(c3cc(-c4ccccc4)nc4cc(-c5cccc(Cl)c5)nn34)CC2)c1`, the EC50 was 0.21 µM and the CC50 is over 101 µM.

On to `Cc1nc2cc(-c3cccc(Cl)c3)nn2c(N2CCN(C(=O)c3ccco3)CC2)c1C`, for which the EC50 is 0.17 µM and the CC50 was found to be 47.4 µM.

On to `Cc1nc2cc(-c3ccc4c(c3)OCO4)nn2c(N2CCN(C(=O)c3ccoc3)CC2)c1C`, for which the EC50 was 1.63 µM and the CC50 is over 100 µM.

`Cc1ccc(-c2cc3nc(-c4ccccc4)cc(N4CCN(C(=O)c5ccoc5)CC4)n3n2)cc1`: the EC50 was 0.45 µM and the CC50 came to 86 µM.

As to `COc1cccc(-c2cc3nc(C)c(C)c(N4CCN(C(=O)c5ccoc5)CC4)n3n2)c1`, the EC50 is 0.76 µM and the CC50 was over 100 µM.

As for `COc1cccc(-c2cc3nc(-c4ccco4)cc(N4CCN(C(=O)c5ccoc5)CC4)n3n2)c1`, the EC50 was 1 µM and the CC50 is over 100 µM.

With `O=C(c1ccco1)N1CCN(c2cc(-c3ccccc3)nc3cc(-c4cccc(Cl)c4)nn23)CC1`, the EC50 was 0.14 µM (inactive) and the CC50 amounted to 6 µM.

As to `O=C(c1ccco1)N1CCN(c2c3c(nc4cc(-c5cccc(F)c5)nn24)CCCC3)CC1`, the EC50 is 0.39 µM (inactive) and the CC50 was 5.77 µM.

On to `COc1ccc(-c2cc3nc(-c4ccccc4)cc(N4CCN(C(=O)c5ccoc5)CC4)n3n2)cc1`, for which the EC50 was 0.38 µM and the CC50 was over 100 µM.

For the compound `CC(=O)N1CCN(c2c(C)c(C)nc3cc(-c4cccc(F)c4)nn23)CC1`, the EC50 was 0.73 µM and the CC50 was over 100 µM.

`Cc1cc(N2CCN(C(=O)c3ccco3)CC2)n2nc(-c3ccccc3)nc2n1`: the EC50 is 2.94 µM (inactive) and the CC50 came out at 16.2 µM.

`COc1cc(OC)cc(-c2cc3nc(C)c(C)c(N4CCN(C(=O)c5ccoc5)CC4)n3n2)c1`: the EC50 was 0.95 µM and the CC50 was over 100 µM.

With `O=C(c1ccoc1)N1CCN(c2cc(-c3ccco3)nc3cc(-c4cccc(Cl)c4)nn23)CC1`, the EC50 is 1.38 µM (inactive) and the CC50 was 10.8 µM.

Consider `COc1cccc(-c2cc3nc(C)c(C)c(N4CCN(Cc5ccco5)CC4)n3n2)c1`, for which the EC50 is 0.09 µM and the CC50 is over 100 µM.

As to `COc1ccc(-c2[nH]nc3nc(N4CCN(C(=O)c5ccoc5)CC4)cc(C(F)(F)F)c23)cc1`, the EC50 is 0.46 µM (inactive) and the CC50 worked out at 1.31 µM.

In the case of `O=C(c1ccoc1)N1CCN(c2cc(-c3cccnc3)nc3cc(-c4cccc(Cl)c4)nn23)CC1`, the EC50 was 0.02 µM (inactive) and the CC50 was 5.77 µM.

As for `O=C(c1ccoc1)N1CCN(c2cc(-c3ccncc3)nc3cc(-c4cccc(Cl)c4)nn23)CC1`, the 50% effective concentration (EC50) was 0.89 µM and the CC50 is 57.8 µM.

Take `Cc1nc2cc(-c3cccc(Cl)c3)nn2c(N2CCN(C(=O)c3ccsc3)CC2)c1C`: the EC50 is 0.49 µM (inactive) and the CC50 came to 14.9 µM.

As for `Cc1nc2ncnn2c(N2CCN(C(=O)c3ccco3)CC2)c1Cc1ccccc1`, the EC50 was 10.1 µM (inactive) and the CC50 is over 100 µM.

For `O=C(c1ccncc1)N1CCN(c2cc(-c3ccccc3)nc3cc(-c4cccc(Cl)c4)nn23)CC1`, the EC50 was 0.15 µM and the CC50 is 28.3 µM.

For the compound `Cc1cc(N2CCN(C(=O)c3ccco3)CC2)n2nc(C)c(-c3ccccc3)c2n1`, the EC50 is 2.18 µM and the CC50 came to 22.3 µM.

Consider `Cc1nc2cc(-c3cccc(Cl)c3)nn2c(N2CCN(C(=O)c3ccoc3)CC2)c1C`, for which the EC50 is 0.6 µM and the CC50 was over 100 µM.

On to `COc1ccc(-c2cc3nc(-c4ccccc4)cc(N4CCN(C(=O)c5ccccc5)CC4)n3n2)cc1`, for which the EC50 is 0.2 µM and the CC50 worked out at 82.6 µM.

Regarding `O=C(c1ccco1)N1CCN(c2cc(Cc3ccccc3)nc3cc(-c4cccc(Cl)c4)nn23)CC1`, the EC50 is 1.38 µM (inactive) and the CC50 turned out to be 10.5 µM.

Regarding `COc1ccc(-c2cc3nc(-c4ccccc4)cc(N4CCN(C(=O)c5ccsc5)CC4)n3n2)cc1`, the EC50 was 0.17 µM and the CC50 is 30.6 µM.

Turning to `O=C(Cc1ccccc1)N1CCN(c2cc(-c3ccccc3)nc3cc(-c4cccc(Cl)c4)nn23)CC1`, the EC50 was 0.6 µM and the CC50 is over 100 µM.

Consider `O=C(c1ccoc1)N1CCN(c2cc(-c3ccccc3)nc3cc(-c4ccncc4)nn23)CC1`, for which the EC50 is 1.5 µM and the CC50 turned out to be 22.3 µM.

On to `O=C(C1CCCO1)N1CCN(c2c3c(nc4cc(-c5cccc(F)c5)nn24)CCCC3)CC1` (centres undefined), for which the EC50 was 0.2 µM and the CC50 was 17.5 µM.

In the case of `COc1cccc(-c2cc(N3CCN(C(=O)c4ccoc4)CC3)n3nc(-c4cccc(OC)c4)cc3n2)c1`, the EC50 is 0.68 µM and the CC50 is over 100 µM.

As for `Cc1nc2cc(-c3ccc(F)cc3)nn2c(N2CCN(C(=O)c3ccco3)CC2)c1C`, the EC50 was 0.12 µM (inactive) and the CC50 was determined as 5.33 µM.

On to `COc1ccccc1-c1cc2nc(-c3ccccc3)cc(N3CCN(C(=O)c4ccoc4)CC3)n2n1`, for which the EC50 was 0.49 µM (inactive) and the CC50 was found to be 6.5 µM.

Take `O=C(c1cccnc1)N1CCN(c2cc(-c3ccccc3)nc3cc(-c4cccc(Cl)c4)nn23)CC1`: the EC50 is 0.13 µM (inactive) and the CC50 turned out to be 10.3 µM.
